The source of these data is ChEMBL document CHEMBL2010768, “Optimization of Potent Inhibitors of P. falciparum Dihydroorotate Dehydrogenase for the Treatment of Malaria” (ACS Med Chem Lett, 2011).

In data set [1] the target is T1, Dihydroorotate dehydrogenase (Plasmodium falciparum, UniProt Q54A96).
T1 sequence (Q54A96 whole entry): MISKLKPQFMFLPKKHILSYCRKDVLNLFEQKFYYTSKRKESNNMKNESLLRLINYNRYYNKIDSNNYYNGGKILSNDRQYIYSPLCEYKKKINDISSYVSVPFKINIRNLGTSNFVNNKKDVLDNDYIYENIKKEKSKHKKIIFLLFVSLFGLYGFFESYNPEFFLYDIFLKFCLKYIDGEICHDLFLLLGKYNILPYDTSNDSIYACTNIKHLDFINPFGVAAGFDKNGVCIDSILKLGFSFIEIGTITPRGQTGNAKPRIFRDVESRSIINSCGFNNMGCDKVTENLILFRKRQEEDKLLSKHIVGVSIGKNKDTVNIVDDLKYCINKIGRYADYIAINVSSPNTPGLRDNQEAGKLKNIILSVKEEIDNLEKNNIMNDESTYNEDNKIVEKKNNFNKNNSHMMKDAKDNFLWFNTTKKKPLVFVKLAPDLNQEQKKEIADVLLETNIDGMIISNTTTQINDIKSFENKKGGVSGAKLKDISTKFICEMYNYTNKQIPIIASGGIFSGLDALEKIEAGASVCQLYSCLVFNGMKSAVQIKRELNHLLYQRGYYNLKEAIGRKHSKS
Briefly: Inhibition of Plasmodium falciparum DHODH after 20 mins by 2,6-dichloroindophenol-reduction based assay.

The subject of another data set is Plasmodium berghei. As to the kind of experiment: Inhibition of Plasmodium berghei DHODH after 20 mins by 2,6-dichloroindophenol-reduction based assay.
Another data set deals with Plasmodium vivax. As to the kind of experiment: Inhibition of Plasmodium vivax DHODH after 20 mins by 2,6-dichloroindophenol-reduction based assay.
For data set [2], the system named is Plasmodium falciparum. As to the kind of experiment: Antiplasmodial activity against Plasmodium falciparum 3D7 infected in […] after 72 hrs by SYBR green assay. Particulars: 3D7, 72 h. The format is functional, organism-based.
Data set [3] relates to Plasmodium falciparum. As to the kind of experiment: Antiplasmodial activity against Plasmodium falciparum Dd2 infected in […] after 72 hrs by SYBR green assay. The format is functional, organism-based. The note with it: Dd2, 72 h.
Data set [4] in a line: Clearance in human liver microsomes by LC-MS/MS analysis. The format is ADME, Microsome. Summed up:
(§1)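 Liver microsome incubation. Predicted clearance is derived from a well-stirred model corrected for microsomal and protein binding.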
On the technique in general: Liver microsomes are vesicles of endoplasmic reticulum, rich in cytochrome P450 enzymes.

Data set [5] is described as follows: Clearance in mouse liver microsomes by LC-MS/MS analysis. The format is ADME, Microsome. A digest of the protocol: as §1
The next data set addresses T2, Cytochrome P450 1A2 (Homo sapiens, UniProt P05177).
T2 sequence (P05177 whole entry): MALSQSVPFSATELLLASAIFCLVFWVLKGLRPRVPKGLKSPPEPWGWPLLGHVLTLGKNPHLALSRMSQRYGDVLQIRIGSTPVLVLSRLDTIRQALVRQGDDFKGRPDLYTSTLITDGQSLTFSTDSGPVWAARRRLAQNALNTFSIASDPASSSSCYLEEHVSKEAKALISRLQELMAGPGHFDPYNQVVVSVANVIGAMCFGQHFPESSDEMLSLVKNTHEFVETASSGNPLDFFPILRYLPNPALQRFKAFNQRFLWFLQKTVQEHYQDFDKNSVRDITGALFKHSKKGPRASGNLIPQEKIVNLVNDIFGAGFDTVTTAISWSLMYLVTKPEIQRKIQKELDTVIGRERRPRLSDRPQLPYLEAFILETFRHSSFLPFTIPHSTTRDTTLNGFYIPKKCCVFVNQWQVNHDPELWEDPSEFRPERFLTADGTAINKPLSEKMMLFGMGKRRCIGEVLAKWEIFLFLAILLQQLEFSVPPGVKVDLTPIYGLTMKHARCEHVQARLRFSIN
As to the kind of experiment: Inhibition of human CYP1A2 using phenacetin as substrate after 10 mins by LC-MS/MS analysis. The format is ADME.

The target in another data set is Cytochrome P450 2C9 (Homo sapiens, UniProt P11712). Briefly: Inhibition of human CYP2C9 using diclofenac as substrate after 10 mins by LC-MS/MS analysis. The format is ADME.
Sequence of Cytochrome P450 2C9 (P11712 whole entry): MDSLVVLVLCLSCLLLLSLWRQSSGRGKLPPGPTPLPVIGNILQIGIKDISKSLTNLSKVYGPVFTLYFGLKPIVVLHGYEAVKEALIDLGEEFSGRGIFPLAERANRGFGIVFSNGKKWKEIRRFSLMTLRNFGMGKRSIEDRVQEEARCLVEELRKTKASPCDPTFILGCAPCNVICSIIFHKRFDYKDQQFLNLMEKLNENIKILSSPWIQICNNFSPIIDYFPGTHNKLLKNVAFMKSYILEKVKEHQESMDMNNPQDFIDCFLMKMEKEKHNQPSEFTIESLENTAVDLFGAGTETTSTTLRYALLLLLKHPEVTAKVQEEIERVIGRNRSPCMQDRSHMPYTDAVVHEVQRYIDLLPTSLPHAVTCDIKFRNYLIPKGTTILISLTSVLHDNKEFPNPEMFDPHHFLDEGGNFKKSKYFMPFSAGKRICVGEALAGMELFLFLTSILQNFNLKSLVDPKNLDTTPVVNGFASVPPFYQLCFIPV
In another data set the target is Cytochrome P450 2C19 (Homo sapiens, UniProt P33261). Briefly: Inhibition of human CYP2C19 using S-mephenytoin as substrate after 45 mins by LC-MS/MS analysis. The format is ADME.
Sequence of Cytochrome P450 2C19 (P33261 whole entry): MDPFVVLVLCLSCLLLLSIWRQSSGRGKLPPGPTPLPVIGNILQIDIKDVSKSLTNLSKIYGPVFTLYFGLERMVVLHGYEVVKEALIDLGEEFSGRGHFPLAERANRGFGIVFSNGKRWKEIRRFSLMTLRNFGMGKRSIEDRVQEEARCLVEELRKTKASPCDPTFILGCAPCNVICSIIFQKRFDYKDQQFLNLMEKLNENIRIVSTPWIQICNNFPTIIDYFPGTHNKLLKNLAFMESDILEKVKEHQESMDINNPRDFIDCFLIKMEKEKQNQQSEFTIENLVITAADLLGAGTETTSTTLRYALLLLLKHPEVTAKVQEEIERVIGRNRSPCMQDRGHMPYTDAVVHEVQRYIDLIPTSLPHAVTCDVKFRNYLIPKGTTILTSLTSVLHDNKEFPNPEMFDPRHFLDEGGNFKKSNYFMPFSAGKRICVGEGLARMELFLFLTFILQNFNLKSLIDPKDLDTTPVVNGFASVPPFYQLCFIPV
A further data set concerns the target Cytochrome P450 3A4 (Homo sapiens, UniProt P08684). As to the kind of experiment: Inhibition of human CYP3A4 using midazolam as substrate after 5 mins by LC-MS/MS analysis. The format is ADME.
The target of a further data set is Cytochrome P450 2D6 (Homo sapiens, UniProt P10635). Briefly: Inhibition of human CYP2D6 using bufuralol as substrate after 10 mins by LC-MS/MS analysis. The format is ADME.
Sequence of Cytochrome P450 2D6 (P10635 whole entry): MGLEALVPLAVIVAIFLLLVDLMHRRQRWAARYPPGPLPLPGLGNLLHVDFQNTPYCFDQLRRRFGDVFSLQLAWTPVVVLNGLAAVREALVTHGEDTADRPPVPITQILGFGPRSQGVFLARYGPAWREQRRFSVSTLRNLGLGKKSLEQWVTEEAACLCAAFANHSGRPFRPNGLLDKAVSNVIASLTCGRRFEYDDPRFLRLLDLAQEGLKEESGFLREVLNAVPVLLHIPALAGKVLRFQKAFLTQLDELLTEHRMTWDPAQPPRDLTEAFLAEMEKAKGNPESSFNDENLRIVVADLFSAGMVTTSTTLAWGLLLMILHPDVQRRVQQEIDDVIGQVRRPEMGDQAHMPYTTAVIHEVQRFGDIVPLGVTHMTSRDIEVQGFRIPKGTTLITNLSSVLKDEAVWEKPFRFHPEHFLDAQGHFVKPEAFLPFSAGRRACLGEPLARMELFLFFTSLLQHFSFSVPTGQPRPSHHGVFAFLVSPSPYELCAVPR
For data set [6], the target named is Voltage-gated inwardly rectifying potassium channel KCNH2 (Homo sapiens, UniProt Q12809). As to the kind of experiment: Inhibition of human ERG expressed in CHOK1 cells by whole cell voltage clamp assay. The format is cell-based, CHO-K1.
Sequence of Voltage-gated inwardly rectifying potassium channel KCNH2 (Q12809 whole entry): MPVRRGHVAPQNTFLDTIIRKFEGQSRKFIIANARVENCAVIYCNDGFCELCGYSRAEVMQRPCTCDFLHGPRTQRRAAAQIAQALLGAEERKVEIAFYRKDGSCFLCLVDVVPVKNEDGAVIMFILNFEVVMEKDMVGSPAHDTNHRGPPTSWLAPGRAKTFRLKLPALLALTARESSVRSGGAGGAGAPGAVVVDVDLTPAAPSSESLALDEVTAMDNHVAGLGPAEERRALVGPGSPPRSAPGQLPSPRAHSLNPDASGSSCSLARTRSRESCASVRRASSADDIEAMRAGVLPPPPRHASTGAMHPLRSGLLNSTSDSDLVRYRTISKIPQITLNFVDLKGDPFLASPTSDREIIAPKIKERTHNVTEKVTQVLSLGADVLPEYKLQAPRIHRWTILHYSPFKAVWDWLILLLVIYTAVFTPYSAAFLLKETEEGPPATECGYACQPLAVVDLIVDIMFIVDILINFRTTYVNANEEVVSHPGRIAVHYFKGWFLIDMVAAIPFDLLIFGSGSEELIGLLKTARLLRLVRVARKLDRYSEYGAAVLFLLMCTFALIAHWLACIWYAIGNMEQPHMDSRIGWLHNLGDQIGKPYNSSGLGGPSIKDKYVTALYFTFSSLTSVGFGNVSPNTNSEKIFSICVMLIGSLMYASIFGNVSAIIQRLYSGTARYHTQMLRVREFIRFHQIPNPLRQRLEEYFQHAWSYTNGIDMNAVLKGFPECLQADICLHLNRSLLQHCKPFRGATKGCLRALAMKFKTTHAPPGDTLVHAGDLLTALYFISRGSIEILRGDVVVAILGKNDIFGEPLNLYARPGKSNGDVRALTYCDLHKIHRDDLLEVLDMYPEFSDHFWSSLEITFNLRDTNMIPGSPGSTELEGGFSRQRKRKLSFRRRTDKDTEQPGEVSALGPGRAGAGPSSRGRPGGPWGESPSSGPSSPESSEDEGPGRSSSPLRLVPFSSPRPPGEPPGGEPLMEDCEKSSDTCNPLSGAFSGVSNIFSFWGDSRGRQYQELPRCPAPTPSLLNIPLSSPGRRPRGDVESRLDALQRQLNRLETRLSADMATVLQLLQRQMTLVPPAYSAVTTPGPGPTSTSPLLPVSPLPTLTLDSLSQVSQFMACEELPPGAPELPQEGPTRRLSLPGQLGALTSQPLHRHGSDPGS
Data set [7] addresses Dihydroorotate dehydrogenase (quinone), mitochondrial (Homo sapiens, UniProt Q02127). Briefly: Inhibition of human DHODH after 20 mins by 2,6-dichloroindophenol-reduction based assay.
Data set [8] can be described thus: Cytotoxicity against human RPTEC after 4 days by alamar blue assay. The format is cell-based. The note with it: RPTEC cells, read-out: LC50. In general terms: Alamar Blue is a resazurin reagent that responds to reducing activity.

For orientation: IC50 means the point on the concentration scale where inhibition reaches its midpoint.

The structures appear in SMILES notation. Activity calls are given as the source filed them. The rule behind the calls is not given here.

Sequence of Dihydroorotate dehydrogenase (quinone), mitochondrial (Q02127 whole entry): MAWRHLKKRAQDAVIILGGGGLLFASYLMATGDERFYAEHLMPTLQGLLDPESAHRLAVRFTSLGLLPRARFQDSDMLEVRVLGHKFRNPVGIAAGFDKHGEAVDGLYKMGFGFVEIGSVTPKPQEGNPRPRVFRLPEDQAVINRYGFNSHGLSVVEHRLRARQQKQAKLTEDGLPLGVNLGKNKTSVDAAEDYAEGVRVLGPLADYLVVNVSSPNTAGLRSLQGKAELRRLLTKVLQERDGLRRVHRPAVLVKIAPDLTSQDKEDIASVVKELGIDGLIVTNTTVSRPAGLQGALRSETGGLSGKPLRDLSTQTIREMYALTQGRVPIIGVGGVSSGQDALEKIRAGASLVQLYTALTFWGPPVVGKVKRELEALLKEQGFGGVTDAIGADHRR
Sequence of Cytochrome P450 3A4 (P08684 whole entry): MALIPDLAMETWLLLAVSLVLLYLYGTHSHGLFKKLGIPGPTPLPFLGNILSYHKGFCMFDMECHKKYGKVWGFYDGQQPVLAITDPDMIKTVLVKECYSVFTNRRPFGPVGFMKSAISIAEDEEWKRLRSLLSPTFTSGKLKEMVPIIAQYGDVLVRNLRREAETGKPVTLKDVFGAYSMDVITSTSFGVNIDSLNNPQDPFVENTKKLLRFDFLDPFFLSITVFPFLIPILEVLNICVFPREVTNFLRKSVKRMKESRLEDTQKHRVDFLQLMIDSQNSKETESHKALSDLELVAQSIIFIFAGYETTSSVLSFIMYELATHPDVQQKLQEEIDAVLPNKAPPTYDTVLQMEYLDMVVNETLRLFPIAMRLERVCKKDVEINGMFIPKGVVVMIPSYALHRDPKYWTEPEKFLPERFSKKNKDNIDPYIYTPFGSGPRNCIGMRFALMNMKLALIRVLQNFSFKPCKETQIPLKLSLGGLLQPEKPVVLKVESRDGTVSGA

On to `COc1cccc2c1nc(C)n2-c1ccc(C(=O)NC2CC2)s1`, for which the IC50 stood at 162 nM in data set [1], 49 nM in the data set with Plasmodium falciparum [2] and 109 nM in the data set on Plasmodium falciparum [3]. For the same molecule, the inhibition result in the data set on Plasmodium berghei and with Plasmodium vivax was “Active” in each case. The CLhep predicted is 4 mL/min/kg in data set [4] and above 72 mL/min/kg in data set [5]. For the same molecule, the “inhibition (INH)” value is reported as “Not Active” on Cytochrome P450 1A2 (human, 10 min); “Not Active” against Cytochrome P450 2C9 (human, 10 min); “Not Active” on Cytochrome P450 2C19 (human, 0.75 h); “Not Active” against Cytochrome P450 3A4 (human, 5 min); “Not Active” against Cytochrome P450 2D6 (human, 10 min); “Not Active” in [6] (human, cho-k1).
As for `Cc1nc2cc(OC(F)(F)F)ccc2n1-c1ccc(C(=O)NC2CC2)s1`, the IC50 is 22 nM in [1]; 7 nM in the data set on Plasmodium falciparum [2]; 9 nM with Plasmodium falciparum [3]; 100 nM on Cytochrome P450 2D6; below 2800 nM in data set [6]. Besides, the inhibition result in the data set on Plasmodium berghei and with Plasmodium vivax was “Active” each time. Further, the CLhep predicted was 7 mL/min/kg in data set [4] and 43 mL/min/kg in [5].
For `O=C(NC1CC1)c1ccc(-n2c(C(F)(F)F)nc3ccccc32)s1`, the IC50 in data set [1] was 570 nM; in data set [7], above 30000 nM; in the data set with Plasmodium falciparum [2], 830 nM; in the data set on Plasmodium falciparum [3] it was 1710 nM. Further, in [8], the CC50 at 96 h was above 62000 nM.
Turning to `CCNC(=O)c1ccc(-n2cnc3ccccc32)s1`, the figures for the 50% inhibitory concentration (IC50) (in data set [1]; with Plasmodium falciparum [2]; with Plasmodium falciparum [3]) were 140 nM, 100 nM and 150 nM, respectively. Besides, the CC50 at 96 h in [8] was above 62000 nM.
For `Cc1nc2c(OC(F)F)cccc2n1-c1ccc(C(=O)NC2CC2)s1`, the IC50 in data set [1] is 44 nM; in data set [7], above 30000 nM; with Plasmodium falciparum [2], 19 nM; in the data set with Plasmodium falciparum [3], 26 nM; on Cytochrome P450 1A2 it was above 10000 nM; at Cytochrome P450 2C9, above 10000 nM. Moreover, the IC50 was above 10000 nM against Cytochrome P450 2C19, above 10000 nM on Cytochrome P450 3A4, above 10000 nM on Cytochrome P450 2D6 and 28800 nM in data set [6]. In addition, the inhibition result in the data set with Plasmodium berghei and in the data set with Plasmodium vivax was “Active” each time. In addition, the CLhep predicted in data set [4] was 4 mL/min/kg; in data set [5] it was 33 mL/min/kg.
`CNC(=O)c1ccc(-n2cnc3ccccc32)s1`: the results for the IC50 (in [1]; with Plasmodium falciparum [2]; in the data set with Plasmodium falciparum [3]) were 1080 nM, 280 nM and 420 nM, respectively. For the same molecule, the CC50 at 96 h in data set [8] is above 62000 nM.
As to `CCCc1nc2ccccc2n1-c1ccc(C(=O)NC2CC2)s1`, the IC50 was found to be 180 nM in [1], 15100 nM in [7], 390 nM in the data set with Plasmodium falciparum [2] and 630 nM in the data set with Plasmodium falciparum [3]. Further, the CC50 at 96 h in data set [8] is above 62000 nM.
On to `Cc1nc2ccccc2n1-c1ccc(C(=O)NC2CC2)s1`, for which the IC50 in [1] was 80 nM; in the data set with Plasmodium falciparum [2], 90 nM; in the data set with Plasmodium falciparum [3], 110 nM. Besides, in data set [8], the CC50 at 96 h was above 62000 nM.
Turning to `O=C(NC1CC1)c1ccc(-n2cnc3ccccc32)s1`, the IC50 in [1] was 60 nM; with Plasmodium falciparum [2], 80 nM; in the data set with Plasmodium falciparum [3], 90 nM. Moreover, the CC50 at 96 h in [8] is above 62000 nM.
Take `CCCNC(=O)c1ccc(-n2cnc3ccccc32)s1`: the IC50 in data set [1] was 700 nM; in data set [7], above 30000 nM; in the data set with Plasmodium falciparum [2], 470 nM; in the data set with Plasmodium falciparum [3], 1100 nM. For the same molecule, the CC50 at 96 h in data set [8] is above 62000 nM.
As for `CN(C)c1nc2ccccc2n1-c1ccc(C(=O)NC2CC2)s1`, the IC50 is 5600 nM in data set [1], above 1000 nM with Plasmodium falciparum [2] and above 1000 nM in the data set on Plasmodium falciparum [3]. The CC50 at 96 h in data set [8] was above 62000 nM.
